Results as given in PMC4306518 (Journal of Medicinal Chemistry, 2014).
Where two headings read alike, the source gives them in different places.

Legend:
rat nNOS = rat nNOS (Rattus norvegicus, UniProt P29476); assay: Ki with mammalian NOS isoforms: nNOS; type: biochemical; conditions: 6 compared to 2
bsNOS [1] = target: T1, bsNOS (Bacillus subtilis, UniProt O34453); assay: Imidazole displacement assay, spectral binding constant
T1 sequence (O34453 1-363): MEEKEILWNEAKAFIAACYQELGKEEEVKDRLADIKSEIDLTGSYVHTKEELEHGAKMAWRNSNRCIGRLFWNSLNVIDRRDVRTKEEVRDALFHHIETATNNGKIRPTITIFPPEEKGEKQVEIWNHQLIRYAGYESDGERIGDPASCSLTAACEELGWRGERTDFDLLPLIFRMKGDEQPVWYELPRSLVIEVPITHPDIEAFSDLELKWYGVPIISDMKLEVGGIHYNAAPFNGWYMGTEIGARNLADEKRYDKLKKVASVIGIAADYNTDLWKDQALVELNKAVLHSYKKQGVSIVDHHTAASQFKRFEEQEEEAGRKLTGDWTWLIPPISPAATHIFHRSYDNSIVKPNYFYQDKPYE

B. subtilis = assay: Effect of acriflavine and NOS inhibitors on B. subtilis survival; type: cell-based, Bacillus subtilis
Summary of the method: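 WT (ATCC 23857) and Δnos B. subtilis grown separately to OD600 ≈ 1.0, diluted to OD600 0.6 in LB, then brought up in M9 minimal medium with or without test compound (500 μM final) and/or acriflavine (800 μM final). Treated 30 min at 30 °C, serially diluted in M9, plated on LB agar + 0.5% glucose, 37 °C overnight. CFU counted; % survival relative to untreated cells; ≥3 replicates, mean ± SEM, Student's t test.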

bsNOS [2] = target: T1, bsNOS; conditions: read-out: imidazole KD bsNOS; used to calculate KS; cited from earlier work
iNOS = iNOS (Homo sapiens, UniProt P35228); conditions: read-out: imidazole KD iNOS; used to calculate KS; cited from earlier work
[3] = KS bsNOS (+H4B), presence of 50 μM H4B
[4] = KS bsNOS (−H4B), absence of H4B

Chain of rat nNOS (P29476 whole entry, canonical isoform): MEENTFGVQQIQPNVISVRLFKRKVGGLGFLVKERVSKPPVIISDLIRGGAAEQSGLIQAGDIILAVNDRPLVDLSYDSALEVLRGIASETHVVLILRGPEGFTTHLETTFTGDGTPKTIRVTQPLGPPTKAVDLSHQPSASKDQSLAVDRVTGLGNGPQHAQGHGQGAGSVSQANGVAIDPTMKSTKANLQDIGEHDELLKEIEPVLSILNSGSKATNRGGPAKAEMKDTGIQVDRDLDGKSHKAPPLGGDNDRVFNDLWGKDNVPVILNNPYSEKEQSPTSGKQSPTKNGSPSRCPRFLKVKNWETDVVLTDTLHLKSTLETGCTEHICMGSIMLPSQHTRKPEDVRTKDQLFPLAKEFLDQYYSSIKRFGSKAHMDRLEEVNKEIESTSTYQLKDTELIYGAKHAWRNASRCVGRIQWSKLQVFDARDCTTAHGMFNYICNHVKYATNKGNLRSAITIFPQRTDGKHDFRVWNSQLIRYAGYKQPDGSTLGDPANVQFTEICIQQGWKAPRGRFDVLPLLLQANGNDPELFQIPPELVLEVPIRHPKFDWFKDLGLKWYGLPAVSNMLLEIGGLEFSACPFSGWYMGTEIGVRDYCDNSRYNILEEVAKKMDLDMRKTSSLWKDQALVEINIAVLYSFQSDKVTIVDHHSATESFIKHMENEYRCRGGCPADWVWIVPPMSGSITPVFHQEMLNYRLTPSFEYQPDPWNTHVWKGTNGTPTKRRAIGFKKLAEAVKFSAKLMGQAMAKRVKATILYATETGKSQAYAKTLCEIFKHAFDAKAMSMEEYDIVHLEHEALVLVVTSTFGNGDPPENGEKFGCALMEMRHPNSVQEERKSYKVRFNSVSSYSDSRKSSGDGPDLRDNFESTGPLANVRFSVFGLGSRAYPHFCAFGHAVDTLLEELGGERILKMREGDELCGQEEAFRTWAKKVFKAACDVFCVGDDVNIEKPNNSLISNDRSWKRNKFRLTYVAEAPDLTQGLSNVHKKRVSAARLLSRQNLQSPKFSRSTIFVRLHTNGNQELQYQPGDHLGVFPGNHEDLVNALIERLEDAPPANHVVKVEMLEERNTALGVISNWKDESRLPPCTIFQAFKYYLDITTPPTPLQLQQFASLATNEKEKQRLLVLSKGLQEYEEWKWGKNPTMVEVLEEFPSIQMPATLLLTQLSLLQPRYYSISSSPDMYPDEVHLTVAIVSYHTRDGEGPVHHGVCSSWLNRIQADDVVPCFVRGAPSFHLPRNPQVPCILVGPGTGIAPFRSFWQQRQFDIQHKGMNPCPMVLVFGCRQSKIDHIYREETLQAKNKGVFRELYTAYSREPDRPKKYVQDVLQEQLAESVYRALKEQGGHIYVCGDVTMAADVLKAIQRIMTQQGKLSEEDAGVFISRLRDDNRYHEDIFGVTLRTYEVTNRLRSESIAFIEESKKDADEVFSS
Chain of iNOS (P35228 74-504 limits assumed): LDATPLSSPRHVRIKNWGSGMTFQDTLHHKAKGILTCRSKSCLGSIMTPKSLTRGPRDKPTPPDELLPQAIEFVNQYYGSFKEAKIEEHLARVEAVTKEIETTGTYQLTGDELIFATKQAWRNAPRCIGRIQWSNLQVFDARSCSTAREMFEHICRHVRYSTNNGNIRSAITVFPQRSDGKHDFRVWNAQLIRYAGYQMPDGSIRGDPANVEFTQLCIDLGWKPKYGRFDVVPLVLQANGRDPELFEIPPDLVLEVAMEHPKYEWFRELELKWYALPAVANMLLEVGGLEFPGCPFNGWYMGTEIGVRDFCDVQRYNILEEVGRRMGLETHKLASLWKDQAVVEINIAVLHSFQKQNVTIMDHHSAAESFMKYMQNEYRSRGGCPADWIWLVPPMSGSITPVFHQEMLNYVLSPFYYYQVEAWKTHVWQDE

Compound	Kd (bsNOS [1]; [3]) [µM]	Kd (bsNOS [1]; [4]) [µM]	further results
Cc1cc(N)nc(CCc2cc(CN)cc(CCc3ccc4cc[nH]c4n3)c2)c1 [compound 6, 6-(3-(2-(1H-Pyrrolo[2,3-b]pyridin-6-yl)ethyl)-5-(aminomethyl)phenethyl)-4-methylpyridin-2-amine]	12 ± 4	10 ± 2	fold decrease of potency toward nNOS compared to 2 (rat nNOS): > 4 fold
NC(=NCCCC(N)C(=O)O)NO [N-ω-hydroxy-L-arginine (L-NNA), N-ω-hydroxy-L-arginine, reference compound]	1.9 ± 0.1	–	–
acriflavine [reference compound]	–	–	bacterial growth, % of control (B. subtilis; ACR alone (800 μM), 30 min): 23%
c1c[nH]cn1 [imidazole]	–	–	Kd (bsNOS [2]): 384 µM; Kd (iNOS): 158 µM

Continued, in another order:

Kd (bsNOS [1]; [3]) [µM]	Kd (bsNOS [1]; [4]) [µM]	Compound	further results
19 ± 2	12 ± 1	CNc1cc(C)cc(CCc2cc(C#N)cc(CCc3cc(C)cc(N)n3)c2)n1 [compound 4, 3-(2-(6-Amino-4-methylpyridin-2-yl)ethyl)-5-(2-(4-methyl-6-(methylamino)pyridin-2-yl)ethyl)benzonitrile]	–
47 ± 2	15 ± 3	Cc1cc(N)nc(CCc2cc(CN)cc(CCc3cc(C)cc(N)n3)c2)c1 [compound 2]	bacterial growth inhibition (in words) (B. subtilis; B. subtilis): good inhibitor of bacterial growth
19 ± 1	16 ± 1	Cc1cc(N)nc(CCc2cc(CCCN)cc(CCc3cc(C)cc(N)n3)c2)c1 [compound 3]	–
1.9 ± 0.1	0.91 ± 0.08	Cc1cc(N)nc(CCc2cc(N)cc(CCc3cc(C)cc(N)n3)c2)c1 [compound 1]	fold difference in binding (KS) to bsNOS in presence vs absence of H4B (bsNOS [1]; 50 μM H4B vs no H4B): 2 fold
